Experiments:
Assay type in all cases: biochemical
[1] = molecular target: T1, meprin α (Homo sapiens, UniProt Q16819); test: Meprin α HTS FRET assay, dose response; details: read-out: IC50 Meprin α; selectivity testing; n = 3 Mean ± SD
T1 sequence (Q16819 66-653 limits assumed): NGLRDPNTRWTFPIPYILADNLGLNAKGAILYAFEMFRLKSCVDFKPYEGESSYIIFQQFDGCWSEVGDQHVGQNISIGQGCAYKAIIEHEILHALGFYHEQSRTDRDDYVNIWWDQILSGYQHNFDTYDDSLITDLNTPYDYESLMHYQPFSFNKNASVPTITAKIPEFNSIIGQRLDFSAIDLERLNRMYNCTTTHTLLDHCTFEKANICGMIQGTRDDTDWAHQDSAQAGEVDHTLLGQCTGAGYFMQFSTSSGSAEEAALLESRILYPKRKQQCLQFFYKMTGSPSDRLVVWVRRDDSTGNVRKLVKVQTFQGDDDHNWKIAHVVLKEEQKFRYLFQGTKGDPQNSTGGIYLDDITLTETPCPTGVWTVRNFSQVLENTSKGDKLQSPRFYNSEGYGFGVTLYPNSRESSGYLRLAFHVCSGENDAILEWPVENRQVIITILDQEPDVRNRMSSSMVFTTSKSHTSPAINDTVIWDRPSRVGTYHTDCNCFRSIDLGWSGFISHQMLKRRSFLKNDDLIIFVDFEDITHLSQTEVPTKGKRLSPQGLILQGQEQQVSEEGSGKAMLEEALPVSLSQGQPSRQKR
In short: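 Recombinant human Strep-tagged meprin α was expressed in baculovirus-infected BTI-TN-5B1-4 cells, trypsin-activated, then freed of trypsin. It was used as a 2x solution at 2.6 nM in 50 mM Hepes, 0.01% Brij-35, pH 7.5. Test compound was pre-incubated 30 min at RT, then 2x (MCA)-YVADAPK-(K-ε-DNP) at 20 μM was added for 1 h at RT. Read at ex 324/em 393 nm. 3-fold dilutions in quadruplicate; 4-parameter fit; 0.1% or 1.0% DMSO.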

[2] = molecular target: T2, meprin β (Homo sapiens, UniProt Q16820); test: Meprin β HTS FRET assay, dose response; details: dose response experiment, data not shown
T2 sequence (Q16820 62-614 limits assumed): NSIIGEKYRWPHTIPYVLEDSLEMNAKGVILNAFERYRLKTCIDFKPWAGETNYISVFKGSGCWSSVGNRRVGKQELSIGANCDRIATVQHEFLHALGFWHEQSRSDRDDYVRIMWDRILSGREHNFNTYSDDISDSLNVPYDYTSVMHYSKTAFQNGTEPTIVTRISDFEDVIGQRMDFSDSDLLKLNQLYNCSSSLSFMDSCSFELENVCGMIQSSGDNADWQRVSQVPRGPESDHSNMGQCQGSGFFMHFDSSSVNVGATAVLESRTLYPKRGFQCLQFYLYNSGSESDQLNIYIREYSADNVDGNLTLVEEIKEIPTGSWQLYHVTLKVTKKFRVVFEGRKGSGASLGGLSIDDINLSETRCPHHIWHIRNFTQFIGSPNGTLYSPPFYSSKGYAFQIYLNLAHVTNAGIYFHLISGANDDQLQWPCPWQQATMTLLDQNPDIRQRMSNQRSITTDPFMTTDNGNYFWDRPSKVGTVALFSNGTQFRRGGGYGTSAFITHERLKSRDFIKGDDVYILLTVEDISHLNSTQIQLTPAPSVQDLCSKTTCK
In short: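 Trypsin-activated meprin β (trypsin removed on immobilized ovomucoid) in 50 mM Hepes, 0.01% Brij-35, pH 7.5, added as 2x (0.15 nM) solution. Pin-transferred inhibitor was preincubated 30 min at RT. 2x (20 μM) (MCA)-EDEDED-(K-ε-DNP) was then added, run 1 h at RT, and read at ex 324/em 393 nm. A 3-fold dilution series was run in quadruplicate, and % inhibition was fitted with a 4-parameter equation. DMSO final was 0.1% or 1.0%.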

[3] = molecular target: T3, MMP-1 (Homo sapiens, UniProt P03956); test: Selectivity testing against zinc metalloproteases: MMP-1; details: read-out: IC50 MMP-1; n = 3 Mean ± SD
T3 sequence (P03956 100-469): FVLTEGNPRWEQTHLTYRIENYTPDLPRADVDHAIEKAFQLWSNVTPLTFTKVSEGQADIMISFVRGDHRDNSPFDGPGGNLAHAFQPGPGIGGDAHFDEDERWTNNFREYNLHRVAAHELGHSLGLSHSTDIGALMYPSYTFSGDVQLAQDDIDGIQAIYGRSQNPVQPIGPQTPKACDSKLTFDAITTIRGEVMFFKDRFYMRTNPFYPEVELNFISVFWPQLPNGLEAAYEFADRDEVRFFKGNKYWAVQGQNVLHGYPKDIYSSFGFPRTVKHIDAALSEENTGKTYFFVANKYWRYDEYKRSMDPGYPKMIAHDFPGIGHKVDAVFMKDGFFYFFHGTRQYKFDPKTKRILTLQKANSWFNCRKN

[4] = molecular target: T4, MMP-2 (Homo sapiens, UniProt P08253); test: Selectivity testing against zinc metalloproteases: MMP-2; details: read-out: IC50 MMP-2; n = 3 Mean ± SD
T4 sequence (P08253 110-660): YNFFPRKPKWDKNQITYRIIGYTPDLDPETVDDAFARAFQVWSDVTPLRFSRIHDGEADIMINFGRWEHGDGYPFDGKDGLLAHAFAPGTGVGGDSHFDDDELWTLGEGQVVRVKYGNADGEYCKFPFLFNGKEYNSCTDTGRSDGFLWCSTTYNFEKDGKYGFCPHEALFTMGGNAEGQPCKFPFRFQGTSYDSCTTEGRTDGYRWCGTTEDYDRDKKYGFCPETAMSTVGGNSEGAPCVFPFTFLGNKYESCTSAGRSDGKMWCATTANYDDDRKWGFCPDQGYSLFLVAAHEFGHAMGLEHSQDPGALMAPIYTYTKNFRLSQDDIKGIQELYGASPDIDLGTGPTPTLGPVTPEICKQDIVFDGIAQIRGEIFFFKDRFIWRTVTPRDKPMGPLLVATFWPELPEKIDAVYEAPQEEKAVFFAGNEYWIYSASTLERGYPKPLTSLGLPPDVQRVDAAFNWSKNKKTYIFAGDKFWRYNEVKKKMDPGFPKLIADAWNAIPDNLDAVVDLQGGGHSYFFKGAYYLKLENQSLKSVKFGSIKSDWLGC

[5] = molecular target: MMP-9 (Homo sapiens, UniProt P14780); test: Selectivity testing against zinc metalloproteases: MMP-9; details: read-out: IC50 MMP-9; n = 3 Mean ± SD
Sequence of MMP-9 (P14780 94-707, species assumed): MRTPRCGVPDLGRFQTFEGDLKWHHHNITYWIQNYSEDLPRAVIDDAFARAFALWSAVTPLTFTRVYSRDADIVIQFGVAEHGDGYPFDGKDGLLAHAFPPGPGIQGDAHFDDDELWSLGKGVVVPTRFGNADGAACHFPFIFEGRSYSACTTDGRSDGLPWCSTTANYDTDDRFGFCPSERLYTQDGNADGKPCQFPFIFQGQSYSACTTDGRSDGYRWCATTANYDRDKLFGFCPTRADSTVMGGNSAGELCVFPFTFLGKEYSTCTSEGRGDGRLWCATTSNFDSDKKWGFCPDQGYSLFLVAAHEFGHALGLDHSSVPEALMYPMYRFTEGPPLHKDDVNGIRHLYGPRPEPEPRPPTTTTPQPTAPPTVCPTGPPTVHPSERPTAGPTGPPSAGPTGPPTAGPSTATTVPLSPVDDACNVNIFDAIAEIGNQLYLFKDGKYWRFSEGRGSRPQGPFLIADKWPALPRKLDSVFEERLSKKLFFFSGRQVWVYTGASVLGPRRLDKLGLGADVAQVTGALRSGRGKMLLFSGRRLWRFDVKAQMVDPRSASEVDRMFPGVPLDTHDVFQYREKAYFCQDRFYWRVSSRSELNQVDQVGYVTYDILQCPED

[6] = molecular target: MMP-13 (Homo sapiens, UniProt P45452); test: Selectivity testing against zinc metalloproteases: MMP-13; details: read-out: IC50 MMP-13; n = 3 Mean ± SD
[7] = molecular target: T5, ADAM10 (Homo sapiens, UniProt O14672); test: Selectivity testing against zinc metalloproteases: ADAM10; details: read-out: IC50 ADAM10; n = 3 Mean ± SD
T5 sequence (O14672 214-748): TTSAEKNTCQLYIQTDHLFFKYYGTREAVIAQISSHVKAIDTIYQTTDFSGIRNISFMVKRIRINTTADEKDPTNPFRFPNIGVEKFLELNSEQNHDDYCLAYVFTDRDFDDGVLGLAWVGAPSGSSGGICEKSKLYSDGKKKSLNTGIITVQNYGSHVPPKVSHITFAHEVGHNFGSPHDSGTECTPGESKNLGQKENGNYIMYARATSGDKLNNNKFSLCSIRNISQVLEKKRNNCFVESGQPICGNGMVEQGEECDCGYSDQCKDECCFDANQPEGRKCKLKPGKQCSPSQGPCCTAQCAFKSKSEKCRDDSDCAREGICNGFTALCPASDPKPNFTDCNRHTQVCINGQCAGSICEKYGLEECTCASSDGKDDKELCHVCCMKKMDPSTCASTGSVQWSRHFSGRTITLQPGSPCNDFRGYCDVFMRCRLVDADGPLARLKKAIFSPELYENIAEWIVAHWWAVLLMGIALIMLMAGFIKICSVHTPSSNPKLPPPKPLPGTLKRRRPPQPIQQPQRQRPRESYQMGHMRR

[8] = molecular target: ADAM17 (Homo sapiens, UniProt P78536); test: Selectivity testing against zinc metalloproteases: ADAM17; details: read-out: IC50 ADAM17; n = 3 Mean ± SD
Sequence of ADAM17 (P78536 215-824, species assumed): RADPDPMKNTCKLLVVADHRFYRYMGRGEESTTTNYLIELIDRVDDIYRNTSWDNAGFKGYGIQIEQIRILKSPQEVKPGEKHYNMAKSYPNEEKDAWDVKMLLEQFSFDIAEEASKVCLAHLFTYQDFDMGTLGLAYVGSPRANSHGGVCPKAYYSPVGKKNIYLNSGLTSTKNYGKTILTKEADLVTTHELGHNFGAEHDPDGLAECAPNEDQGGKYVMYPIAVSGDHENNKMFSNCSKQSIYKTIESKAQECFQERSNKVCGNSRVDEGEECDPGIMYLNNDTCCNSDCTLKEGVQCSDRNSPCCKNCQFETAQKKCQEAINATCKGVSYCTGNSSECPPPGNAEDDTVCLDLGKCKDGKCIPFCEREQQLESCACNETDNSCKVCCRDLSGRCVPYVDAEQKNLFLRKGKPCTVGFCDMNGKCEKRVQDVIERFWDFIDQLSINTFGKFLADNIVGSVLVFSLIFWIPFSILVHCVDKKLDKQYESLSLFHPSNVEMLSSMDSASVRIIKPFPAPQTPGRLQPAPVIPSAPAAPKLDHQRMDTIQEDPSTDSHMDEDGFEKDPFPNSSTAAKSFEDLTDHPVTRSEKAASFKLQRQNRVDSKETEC

[9] = molecular target: T2, meprin β; test: Meprin β LOPAC pilot screen; details: 18 μM

SMILES: N.N.[Cl][Pt][Cl] [Cisplatin, cisplatin]
- IC50 [1]: > 100 µM
- meprin β dose response behaviour [2]: dose dependent negative inhibition
- IC50 [3]: 5.1 ± 0.5 µM
- IC50 [4]: 5.1 ± 0.6 µM
- IC50 [5]: 13.9 ± 2.1 µM
- IC50 [6]: > 100 µM
- IC50 [7]: 4.2 ± 0.2 µM
- IC50 [8]: 5.1 ± 0.4 µM
- % inhibition meprin β in pilot screen [9]: negative inhibition values
- meprin β LOPAC pilot screen outcome ([9]; hit cutoff 25% inhibition): selective hits
